Results from ChEMBL document CHEMBL1138829, “Conformationally constrained analogues of diacylglycerol. 21. A solid-phase method of synthesis of diacylglycerol lactones as a prelude to a combinatorial approach for the synthesis of protein kinase C isozyme-specific ligands” (J Med Chem, 2004).

What was measured:
[1] = Partition coefficient (logP); format: physicochemical; conditions: octanol/water
[2] = target: T1, Protein kinase C alpha type (Homo sapiens, UniProt P17252); test: (§1) Displacement of [20-3H]phorbol-12,13-dibutyrate (PDBu) from a recombinant protein kinase C alpha with phosphatidylserine
Method in brief: (§2)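 Competition binding against [20-3H]PDBu using intact recombinant single isozyme PKC-alpha in presence of phosphatidylserine; tested as crude resin-cleaved and purified samples. ID50 obtained by least-squares fit of theoretical sigmoidal competition curve; Ki calculated from ID50 via standard relationship.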

[3] = target: T1, Protein kinase C alpha type; test: as §1; method in brief: as §2; remark: listed apart in the source
[4] = target: T1, Protein kinase C alpha type; test: as §1; method in brief: as §2; remark: listed apart in the source

Structure (SMILES) | logP [1] | Ki [2] [nM] | Ki [3] [nM] | Ki [4] [nM]
CCCCCCCCC/C=C1/CC(CO)(COC(=O)c2ccc(-c3ccccc3)cc2)OC1=O (configuration not stated) | 6.61 | 52.4 | 19.1 | –
CCCCCCCC/C=C1/CC(CO)(COC(=O)Cc2ccccc2)OC1=O (configuration not stated) | 4.61 | – | 43.3 | 145
CCCCCCCCC/C=C1/CC(CO)(COC(=O)c2ccccc2)OC1=O (configuration not stated) | 4.85 | 37 | 20.3 | –
CCCCCCCC/C=C1/CC(CO)(COC(=O)c2ccccc2)OC1=O (configuration not stated) | 4.36 | – | 25.7 | 45.6
CCCCCCCC/C=C1/CC(CO)(COC(=O)c2ccc(-c3ccccc3)cc2)OC1=O (configuration not stated) | 6.12 | – | 28 | 41.8
O=C1OC(CO)(COC(=O)c2ccccc2)C/C1=C/c1ccc(-c2ccccc2)cc1 (configuration not stated) | 3.9 | – | 14.1 | 41
O=C(Cc1ccccc1)OCC1(CO)C/C(=C/c2ccc(-c3ccccc3)cc2)C(=O)O1 (configuration not stated) | 4.15 | – | 48 | 152
CCCCCCCCC/C=C1/CC(CO)(COC(=O)Cc2ccccc2)OC1=O (configuration not stated) | 5.1 | 92.5 | 43.8 | –
O=C1OC(CO)(COC(=O)c2ccc(-c3ccccc3)cc2)C/C1=C/c1ccc(-c2ccccc2)cc1 (configuration not stated) | 5.66 | – | 22.7 | 83.9
